In the library only some 1.9% were active in any assay of this set; here they are far more common.
TbMetRS inhib: T. brucei MetRS inhibitors, primary screen, biochemical, luminescence. methionyl-tRNA synthetase (Trypanosoma brucei brucei). purified T. brucei MetRS, ATP depletion, Kinase-Glo luminescence. inhibition, % at 11.9 µM. 0.4% of 360,000 active. AID 624268, 2012;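 active = inhibition above a per-plate cutoff of the control wells' mean inhibition plus 3 SD, cut at about 5.5% in these data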;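 also: 0% = DMSO wells median and 100% = median of wells with control inhibitor compound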
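Test system: purified T. brucei MetRS enzyme. Also added: ATP, methionine and E. coli bulk tRNA substrates. Compound: 11.9 µM single point. Schedule: 15 min enzyme-compound preincubation, 2 h reaction, 10 min detection, 25 °C. Signal: luciferase luminescence of residual ATP, Kinase-Glo. Evaluation: percent inhibition versus plate control medians. Controls: DMSO wells, low control.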
PLC-beta3 inh: human PLC-beta3 inhibitors, primary screen, biochemical, fluorescence | 1-phosphatidylinositol 4,5-bisphosphate phosphodiesterase beta-3 (Homo sapiens), Q01970 | 0.18% of 370,000 active | inhibition, % at 12.2 µM | Purified PLC-beta3, fluorogenic substrate; in the data active = inhibition above about 11%;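 also: 0% = median of compound wells on plate and 100% = full blocker control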
sPLA2-III inh: human group III sPLA2 inhibitors, primary screen, biochemical, QFRET, BODIPY PC-A2 liposome substrate; 0.56% of 370,000 active; QFRET BODIPY PC-A2 liposome hydrolysis, fluorescence; Group 3 secretory phospholipase A2 (Homo sapiens), Q9NZ20; inhibition, % at 12.2 µM;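 active = inhibition above mean plus 3 SD of compounds lying within the high and low control bounds, cut at about 19% in these data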;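 also: 0% = median of test compound wells and 100% = no enzyme DMSO wells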
Target sequence (Q9NZ20 whole entry, looked up): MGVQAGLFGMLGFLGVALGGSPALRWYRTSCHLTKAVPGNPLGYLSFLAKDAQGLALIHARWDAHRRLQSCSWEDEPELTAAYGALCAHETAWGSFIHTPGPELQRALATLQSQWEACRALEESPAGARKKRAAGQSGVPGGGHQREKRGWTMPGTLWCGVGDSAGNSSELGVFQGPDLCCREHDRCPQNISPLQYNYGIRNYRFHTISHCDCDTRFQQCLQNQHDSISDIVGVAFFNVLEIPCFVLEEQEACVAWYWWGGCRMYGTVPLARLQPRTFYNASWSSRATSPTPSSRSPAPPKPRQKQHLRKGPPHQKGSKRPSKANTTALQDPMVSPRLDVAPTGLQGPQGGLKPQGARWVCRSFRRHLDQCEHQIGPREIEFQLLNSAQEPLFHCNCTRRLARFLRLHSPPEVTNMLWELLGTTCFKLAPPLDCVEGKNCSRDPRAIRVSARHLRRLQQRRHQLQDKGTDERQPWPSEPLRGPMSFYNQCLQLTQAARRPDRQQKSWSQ
DAGLB inh: DAGLB lipase inhibitors, primary screen, biochemical, fluorescence, HTS; inhibition, % at 5.17 µM; 0.059% of 340,000 active; Diacylglycerol lipase-beta (Homo sapiens), Q8NCG7; HEK293T DAGLB membrane lysate, EnzChek fluorogenic substrate; in the data active = inhibition above about 34%;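 also: 0% = enzyme with vehicle and 100% = wells lacking enzyme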
PLCg1 inh: PLC-gamma1 enzyme inhibitors, primary screen, biochemical, fluorescence, purified enzyme | fluorogenic substrate | inhibition, % at 12.2 µM | 0.84% of 370,000 active; in the data active = inhibition above about 9.5%
hGIII sPLA2 conf: human group III sPLA2 inhibitors, confirmation, biochemical, QFRET, triplicate | shares compounds with sPLA2-III inh | recombinant hGIII-sPLA2, BODIPY PC-A2 QFRET fluorescence | inhibition, % at 12.2 µM | 34% of 2,000 active | AID 743280, 2014;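 active = mean inhibition across triplicates above the hit cutoff set in the earlier primary screen, cut at about 19% in these data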;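 also: 0% = enzyme with DMSO and 100% = DMSO wells lacking enzyme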
BODIPY interf: 535nm fluorescence optical interference, confirmation, artefact control for HGIII-sPLA2 inhibitor project, biochemical, QFRET | shares compounds with sPLA2-III inh | BODIPY FL product fluorescence interference | inhibition, % at 12.2 µM | 8.5% of 2,000 active | AID 743282, 2014;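 active = average inhibition above the solvent-only control mean plus 3 SD, cut at about 6% in these data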;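 also: 0% = DMSO with substrate plus product and 100% = DMSO with substrate alone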
535nm interf DR: 535nm fluorescence optical interference, dose response, artefact control for HGIII-sPLA2 inhibitor project, biochemical, QFRET | BODIPY FL product fluorescence interference, cell-free | IC50, µM | 240 tested, under 10 active | shares compounds with sPLA2-III inh;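 active = IC50 at or below 10 µM; inactive = IC50 above 10 µM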
Numbers without * were called inactive; . = no result given.

SMILES	TbMetRS inhib	PLC-beta3 inh	sPLA2-III inh	DAGLB inh	PLCg1 inh	hGIII sPLA2 conf	BODIPY interf	others
Cc1cccc(NC(=O)Cc2c(F)cccc2Cl)n1	1	-3	11	-3	-1	.	.
COCCn1c(SCC(=O)Nc2ccccc2OC)nc2ccccc2c1=O	0	-7	7	0	1	.	.
CC(=O)N1c2ccc(S(=O)(=O)N3c4ccccc4CC3C)cc2CC1C (stereo not given)	-1	-7	-5	-1	2	.	.
O=C(Cc1ccccc1)NNC(=S)NC(=O)c1cccs1	0	-6	21*	.	4	35*	-5	535nm interf DR=>122
CC(=O)NN1C(=O)/C(=C2/Sc3ccc(Cl)cc3N2C)SC1=S	-1	-1	20*	1	0	16	0
COC(=O)[C@]12C[C@H](CC(=O)NCCc3ccccc3OC)C(=O)N(CCC3=CCCCC3)C1=C[C@H](COCc1ccccc1)O[C@@H]2C	.	-1	-13	.	3	.	.
O=C(c1ccc([N+](=O)[O-])cc1)N1CCN(Cc2ccccc2)CC1	0	4	-5	-2	-1	.	.
C/C(=N\NC(=O)COc1cccc(C)c1)c1ccc2ccccc2c1O	0	-27	22*	2	-21	39*	6.0*
O=C1S/C(=C\C=C\c2ccco2)C(=O)N1c1ccccc1	0	-49	28*	-14	-25	2	-2
COc1cc(C(=O)NNC(=S)NC(=O)c2ccccc2C)cc(OC)c1OC	1	0	26*	1	3	25*	-13
Cc1ccccc1C(=O)NC1CCN(Cc2nnnn2C(C)(C)C)CC1	-1	1	8	-2	2	.	.
O=C(O)C1CC=CCC1C(=O)N1CCN(c2nc(-c3ccccc3Cl)c3cc(Br)ccc3n2)CC1 (stereo not given)	0	-73	24*	4	-68	-20	-34
CC(=O)Nc1c(C)ccc(CNC(=O)COc2cc(C)ccc2C)c1C	-1	2	21*	0	3	-4	-12
COc1cc(C(=O)Nc2ccncc2)cc(OC)c1OC	0	-4	21*	2	5	-3	-8
CC12CCCC[C@@H]1CCC1C2CCC2(C)C1CC[C@@]2(O)CNCCO (stereo not given in full)	-1	-4	25*	1	6	0	-9
CCn1c(-c2cccc(Br)c2)n[nH]c1=S	-1	-8	23*	0	3	34*	-3	535nm interf DR=>122
CN1C2=N[C@@H](c3ccc4c(c3)OCO4)CC(=O)N2/C(=C\c2ccccc2)[C@@H]1c1ccccc1	.	-5	-1	.	-3	.	.
CCN(CC)c1ncnc2c1[nH]c1ccccc12	0	-46	-1	-1	-41	.	.
COc1ccc(/C=C(\C)C(=O)c2c(C)cc(C)[nH]c2=O)cc1	-1	-3	-2	0	2	.	.
COc1ccc(C(=O)NC(=S)NNC(=O)c2ccco2)cc1	0	-3	19*	2	0	29*	-2	535nm interf DR=>122
CCn1c(-c2csc3c2CCCC3)n[nH]c1=S	0	-3	29*	1	6	30*	2	535nm interf DR=>122
COc1cc(OC)cc(-c2c(-c3cccs3)c3cc(-c4cccc5[nH]ccc45)ccc3n2C)c1	0	-449	29*	-3	-321	16	9.8*
Cc1cc(Oc2cccnc2)ccc1NC(=O)CCc1c[nH]c2ccccc12	.	-8	-37	.	-3	.	.
CC(C)C[C@H](NC1(C(=O)NC2CCCCC2)CCCCC1)C(=O)NCC(c1ccccc1)c1ccccc1	.	-1	-1	.	-1	.	.
